Measurements: ChEMBL document CHEMBL4392827, “Tryptamine derivatives disarm colistin resistance in polymyxin-resistant gram-negative bacteria” (Bioorg Med Chem, 2019)

What was measured:
[1] = system: Acinetobacter baumannii; assay: Potentiation of colistin-induced antimicrobial activity against Acinetobacter baumannii ATCC 17978 assessed as fold reduction in colistin MIC at 60 uM after 18 hrs by broth microdilution assay; assay type: functional
In short: (§1)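 Bacteria grown 4–6 h in cation-adjusted Mueller-Hinton broth and diluted to 5 ×10^5 CFU/mL. Adjuvant from DMSO stock held at fixed 60 μM while colistin is twofold serially diluted in the same adjuvant-dosed broth. Plates sealed and kept stationary at 37°C for 18 h. Colistin MIC read and fold reduction taken relative to colistin alone.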

[2] = system: Klebsiella pneumoniae; assay: Toxicity in Klebsiella pneumoniae B9 after 18 hrs by broth microdilution assay; assay type: organism-based
In short: (§2)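 Single-agent MIC per CLSI broth microdilution. Cells from a 4–6 h culture in cation-adjusted Mueller-Hinton broth adjusted to 5 ×10^5 CFU/mL. Compound (DMSO stock) added to 200 μM top concentration and twofold serially diluted six times, with an untreated control row. Plates sealed and incubated stationary at 37°C for 18 h before MIC read.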

[3] = system: Klebsiella pneumoniae; assay: Potentiation of colistin-induced antimicrobial activity against colistin-resistant Klebsiella pneumoniae isolate C3 assessed as fold reduction in colistin MIC at 30 uM incubated for 2 to 24 hrs under shaking condition in presence of 0.001% triton X-100 by broth microdilution assay; assay type: functional
[4] = system: Acinetobacter baumannii; assay: Induction of membrane permeabilization in colistin-resistant Acinetobacter baumannii isolate 3942 at 60 uM measured after 1 hr by SYTO-9/propidium iodide staining based fluorescence assay relative to control; assay type: functional
In short: (§3)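 Cells were grown overnight in CAMHB at 37°C, diluted 1:10 and grown 4 h more to an OD600 of ~0.3. They were pelleted, washed with sterile water and resuspended at 1/10 volume in water containing compound. After 1 h at 37°C with shaking, cells were washed and stained with SYTO-9/propidium iodide (1:1, 3 μL/mL) for 15 min at RT. Emission was read at 530 and 645 nm (excitation 485 nm), and the green/red ratio was expressed as % of the untreated control.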

[5] = system: Klebsiella pneumoniae; assay: Induction of membrane permeabilization in colistin-resistant Klebsiella pneumoniae isolate C3 at 60 uM measured after 1 hr by SYTO-9/propidium iodide staining based fluorescence assay relative to control; assay type: functional; in short: as §3
[6] = system: Acinetobacter baumannii; assay: Potentiation of colistin-induced antimicrobial activity against colistin-resistant Acinetobacter baumannii 4106 assessed as fold reduction in colistin MIC at 60 uM after 18 hrs by broth microdilution assay; assay type: functional
In short: (§4)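 Checkerboard-style resensitization following adapted CLSI broth microdilution. Bacteria were grown 4–6 h in CAMHB and subcultured to 5×10^5 CFU/mL. Adjuvant was added from DMSO stock and held constant while colistin was serially diluted in the dosed subculture. Plates were incubated stationary at 37°C for 18 h, then MICs were read. Fold reduction was taken relative to the colistin MIC without adjuvant.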

[7] = system: Acinetobacter baumannii; assay: Potentiation of colistin-induced antimicrobial activity against colistin-resistant Acinetobacter baumannii isolate 3942 after 18 hrs by broth microdilution assay; assay type: functional, organism-based
In short: (§5)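 Colistin MIC was determined by adapted CLSI broth microdilution in CAMHB (5×10^5 CFU/mL inoculum), with adjuvant held at fixed levels of 5, 10, 15, 20, 30, 40, 50 or 60 μM. Adjuvant was dosed from DMSO stock while colistin was serially diluted. Plates were incubated stationary at 37°C for 18 h. Fold reduction was taken versus colistin alone.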

[8] = system: Klebsiella pneumoniae; assay: Potentiation of colistin-induced antimicrobial activity against colistin-resistant Klebsiella pneumoniae isolate C3 assessed as fold reduction in colistin MIC at 40 uM after 18 hrs by broth microdilution assay; assay type: functional
In short: (§6)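 CLSI-adapted broth microdilution. Bacteria were grown 4–6 h in cation-adjusted Mueller-Hinton broth and subcultured to 5 ×10^5 CFU/mL. The subculture was dosed with adjuvant from DMSO stock at a constant final concentration, then colistin was added and serially diluted across wells. Plates were incubated stationary at 37°C for 18 h and the MIC recorded. Fold reduction is relative to the colistin MIC without adjuvant.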

[9] = system: Klebsiella pneumoniae; assay: Potentiation of colistin-induced antimicrobial activity against colistin-resistant Klebsiella pneumoniae isolate C3 after 18 hrs by broth microdilution assay; assay type: functional, organism-based; in short: as §5
[10] = system: Acinetobacter baumannii; assay: Potentiation of colistin-induced antimicrobial activity against colistin-resistant Acinetobacter baumannii isolate 3942 assessed as fold reduction in colistin MIC at 30 uM after 18 hrs by broth microdilution assay; assay type: functional; in short: as §6
[11] = system: Acinetobacter baumannii; assay: Potentiation of colistin-induced antimicrobial activity against colistin-resistant Acinetobacter baumannii isolate 3942 assessed as fold reduction in colistin MIC at 5 uM after 18 hrs by broth microdilution assay; assay type: functional; in short: as §6
[12] = system: Klebsiella pneumoniae; assay: Potentiation of colistin-induced antimicrobial activity against colistin-resistant Klebsiella pneumoniae isolate C3 assessed as fold reduction in colistin MIC at 15 uM after 18 hrs by broth microdilution assay; assay type: functional; in short: as §6
[13] = system: Escherichia coli; assay: Potentiation of colistin-induced antimicrobial activity against colistin-resistant Escherichia coli ATCC 25922 expressing mcr1 gene assessed as fold reduction in colistin MIC at 60 uM after 18 hrs by broth microdilution assay; assay type: functional; in short: as §4
[14] = Hemolytic activity in sheep erythrocytes assessed as hemolysis at 100 uM incubated for 1 hr under shaking condition by UV-spectrophotometry; assay type: ADME, cell-based, Ovis aries, Erythrocyte; details: read-out: Activity
In short: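 Washed sheep erythrocytes (defibrinated blood spun, resuspended in PBS three times) diluted 10-fold in PBS containing compound from DMSO stock. DMSO negative control (0% lysis), 1% Triton X100 positive control (100% lysis). 1 h at 37°C with shaking, then spun 10 min at 10,000 rpm and supernatant diluted 1:40 in distilled water.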

[15] = system: Klebsiella pneumoniae; assay: Potentiation of colistin-induced antimicrobial activity against colistin-resistant Klebsiella pneumoniae isolate C3 assessed as fold reduction in colistin MIC at 20 uM after 18 hrs by broth microdilution assay; assay type: functional; in short: as §6
[16] = system: Escherichia coli; assay: Toxicity in Escherichia coli ATCC 25922 after 18 hrs by broth microdilution assay; assay type: organism-based; details: in vitro; in short: as §2
[17] = system: Acinetobacter baumannii; assay: Potentiation of colistin-induced antimicrobial activity against colistin-resistant Acinetobacter baumannii isolate 3941 assessed as fold reduction in colistin MIC at 60 uM after 18 hrs by broth microdilution assay; assay type: functional; in short: as §4
[18] = system: Acinetobacter baumannii; assay: Potentiation of colistin-induced antimicrobial activity against colistin-resistant Acinetobacter baumannii isolate 3942 assessed as fold reduction in colistin MIC at 10 uM after 18 hrs by broth microdilution assay; assay type: functional; in short: as §6
[19] = system: Acinetobacter baumannii; assay: Potentiation of colistin-induced antimicrobial activity against colistin-resistant Acinetobacter baumannii ATCC 17978 expressing mcr1 gene assessed as fold reduction in colistin MIC at 60 uM after 18 hrs by broth microdilution assay; assay type: functional; in short: as §4
[20] = system: Acinetobacter baumannii; assay: Toxicity in colistin-resistant Acinetobacter baumannii isolate 3942 at 60 uM after 18 hrs by broth microdilution assay; assay type: organism-based
[21] = system: Klebsiella pneumoniae; assay: Potentiation of colistin-induced antimicrobial activity against colistin-resistant Klebsiella pneumoniae isolate A5 assessed as fold reduction in colistin MIC at 60 uM after 18 hrs by broth microdilution assay; assay type: functional; in short: as §4
[22] = system: Klebsiella pneumoniae; assay: Potentiation of colistin-induced antimicrobial activity against colistin-resistant Klebsiella pneumoniae isolate C3 assessed as fold reduction in colistin MIC at 10 uM after 18 hrs by broth microdilution assay; assay type: functional; in short: as §6
[23] = system: Acinetobacter baumannii; assay: Potentiation of colistin-induced antimicrobial activity against colistin-sensitive Acinetobacter baumannii 5075 assessed as fold reduction in colistin MIC at 60 uM after 18 hrs by broth microdilution assay; assay type: functional; in short: as §1
[24] = system: Acinetobacter baumannii; assay: Toxicity in Acinetobacter baumannii 4106 after 18 hrs by broth microdilution assay; assay type: organism-based; details: in vitro; in short: as §2

## O=C(NCc1c[nH]c2ccccc12)c1cc(Br)c(Br)[nH]1
[1]
  fold change (FC): 4
[2]
  MIC: > 200 µM
[3]
  fold change (FC): 512
[4]
  fold change (FC): 1.9
[5]
  fold change (FC): 1.5
[6]
  fold change (FC): 2048
[7]
  Activity: Dose-dependent effect
[8]
  fold change (FC): 256
[9]
  Activity: Dose-dependent effect
[10]
  fold change (FC): 128
[11]
  fold change (FC): 0
[12]
  fold change (FC): 64
[13]
  fold change (FC): 16
[14]
  hemolysis at 1 h, 100 µM: < 1%
[15]
  fold change (FC): 128
[16]
  MIC: > 200 µM
[17]
  fold change (FC): 1024
[18]
  fold change (FC): 2
[19]
  fold change (FC): 32
[20]
  Activity: Non-Toxic
[21]
  fold change (FC): 512
[22]
  fold change (FC): 32
[23]
  fold change (FC): 4
[24]
  MIC: > 200 µM
